The record followed here is ChEMBL document CHEMBL1141957, “Screening of electrophilic compounds yields an aziridinyl peptide as new active-site directed SARS-CoV main protease inhibitor” (Bioorg Med Chem Lett, 2005).

The first assay has as its target Replicase polyprotein 1a (Severe acute respiratory syndrome-related coronavirus) (UniProt P0C6U8). The experiment in a line: Inhibition of Mpro in SARS-CoV at 100 uM in HPLC assay.
`CCOC(=O)[C@H]1N[C@@H]1C(=O)NCC(=O)NCC(=O)OCc1ccccc1` gave an inhibition of 75%.

For another assay the target is unchanged. The assay is described as follows: Inhibition of Mpro in SARS-CoV at 100uM.
The molecule `C[C@@H]1O[C@@H]1C(=O)N[C@H](Cc1ccccc1)C(=O)O` had an inhibition below 10%.

For `C[C@@H]1O[C@@H]1C(=O)N[C@H](Cc1ccccc1)C(=O)OCc1ccccc1`, the inhibition was below 10%.

The molecule `CC(C)C[C@@H]1O[C@@H]1[C@H](Cc1ccccc1)NC(=O)OC(C)(C)C` returned an inhibition below 10%. Still for that read-out and setting: as for `COC(=O)C1(C(=O)OC)NC1C` (stereo unspecified), the figure is below 10%; as for `COC(=O)CN1CC1C(=O)N[C@@H](Cc1ccccc1)C(=O)OC` (stereo partly specified), below 10%; as for `COC(=O)[C@H]1N[C@H]1C(=O)OC`, below 10%. `COC(=O)C1(C(=O)OC)C(C)N1C(=O)OC(C)(C)C` (stereo unspecified) showed an inhibition below 10%.

As for `COC(=O)[C@H]1O[C@H]1C(=O)OC`, the inhibition is below 10%. `C[C@H]1O[C@H]1C(=O)N[C@@H](Cc1ccccc1)C(=O)O`: the inhibition was below 10%. The molecule `CCOC(=O)N1C(C)C1(C(=O)OC)C(=O)OC` (stereo unspecified) yielded an inhibition below 10%.

In the case of `C[C@H]1O[C@H]1C(=O)O`, the inhibition was below 10%. `COC(=O)C1C(c2ccccc2)N1Cc1ccccc1` (stereo unspecified): the inhibition is below 10%. In turn, `CCOC(=O)[C@H]1N[C@H]1C(=O)OCC` registered an inhibition below 10%. Same read-out and setting: with `CCOC(=O)[C@H]1N[C@@H]1C(=O)N[C@H](C(=O)OCc1ccccc1)[C@@H](C)CC` the figure was below 10%; with `C[C@H]1O[C@H]1C(=O)N[C@H](Cc1ccccc1)C(=O)OCc1ccccc1`, below 10%; with `CCOC(=O)C1C(C)N1Cc1ccccc1` (stereo unspecified), below 10%.

The target in another assay is Procathepsin L (Homo sapiens, UniProt P07711). The experiment in a line: Inhibitory activity against cathepsin L.
Sequence of Procathepsin L (P07711 whole entry): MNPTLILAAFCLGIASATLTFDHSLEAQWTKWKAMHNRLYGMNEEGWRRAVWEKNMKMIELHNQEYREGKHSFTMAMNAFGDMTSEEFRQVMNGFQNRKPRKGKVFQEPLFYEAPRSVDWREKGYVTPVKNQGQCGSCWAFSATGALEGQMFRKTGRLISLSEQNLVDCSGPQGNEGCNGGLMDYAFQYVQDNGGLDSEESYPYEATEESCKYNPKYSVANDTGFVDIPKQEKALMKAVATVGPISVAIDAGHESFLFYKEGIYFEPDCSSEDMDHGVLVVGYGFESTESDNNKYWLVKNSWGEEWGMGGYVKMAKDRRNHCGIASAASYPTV
Molecule `CCOC(=O)[C@H]1[C@H](C(=O)OCC)N1C(=O)[C@@H](NC(=O)OC(C)(C)C)C(C(C)C)N1CCC1` (stereo partly specified) gave a Ki of 4.8 µM.

For `CC(C)(C)OC(=O)N[C@H](C(=O)N1[C@H](C(=O)OCc2ccccc2)[C@H]1C(=O)OCc1ccccc1)N1CCCCC1`, the Ki was 6.4 µM.

Another assay has as its target Replicase polyprotein 1a (Severe acute respiratory syndrome-related coronavirus) (UniProt P0C6U8). The experiment in a line: Inhibition of Mpro in SARS-CoV at 100 uM in FRET-based assay. A digest of the protocol:
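Fluorimetric read-out: SARS-CoV Mpro cleavage of a FRET-pair-labeled peptide substrate. Percent inhibition reported as the mean of at least 2 independent assays.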
On to `CCOC(=O)[C@H]1[C@H](C(=O)OCC)N1C(=O)[C@@H](NC(=O)OC(C)(C)C)C(C(C)C)N1CCC1` (stereo partly specified), for which the inhibition was 16%. Same read-out and setting: as for `CC(C)[C@H](NC(=O)C1C(c2ccccc2)N1Cc1ccccc1)C(=O)OCc1ccccc1` (stereo partly specified), the figure is 22%. On the same count and under the same terms, with `CC1C(C(=O)N[C@@H](Cc2ccccc2)C(=O)OCc2ccccc2)N1Cc1ccccc1` (stereo partly specified) the figure was 34%; with `COC(=O)C1CN1CC(=O)OCc1ccccc1` (stereo unspecified), 26%; with `C[C@H]1O[C@H]1C(=O)N[C@@H](Cc1ccccc1)C(=O)OCc1ccccc1`, 15%. Same read-out and setting: with `COC(=O)CN1CC1C(=O)OC` (stereo unspecified) the figure was 30%.

In the case of `C[C@@H]1O[C@@H]1C(=O)N[C@@H](Cc1ccccc1)C(=O)OCc1ccccc1`, the inhibition came out at 28%. Still for that read-out and setting: with `CCOC(=O)[C@H]1[C@H](C(=O)OCC)N1C(=O)[C@@H]1CCCN1C(=O)[C@H](CC(C)C)NC(=O)OC(C)(C)C` the figure was 16%; with `CC(C)(C)OC(=O)N[C@H](C(=O)N1[C@H](C(=O)OCc2ccccc2)[C@H]1C(=O)OCc1ccccc1)N1CCCCC1`, 29%; with `CCOC(=O)[C@H]1N[C@@H]1C(=O)NCC(=O)NCC(=O)OCc1ccccc1`, 54%.

The molecule `CC[C@H](C)[C@@H](C(=O)OCc1ccccc1)N1CC1C(=O)OC` (stereo partly specified) yielded an inhibition of 30%. The same measure, in the same setting: with `O=C(N[C@@H](Cc1ccccc1)C(=O)OCc1ccccc1)C1C(c2ccccc2)N1Cc1ccccc1` (stereo partly specified) the figure was 30%. In turn, `COC(=O)C1CN1[C@H](C(=O)OCc1ccccc1)C(C)C` (stereo partly specified) came in with an inhibition of 20%. Molecule `CC(C)[C@H](NC(=O)[C@@H]1O[C@@H]1C)C(=O)OCc1ccccc1` registered an inhibition of 10%. Regarding `COC(=O)C1CN1[C@@H](CC(=O)OCc1ccccc1)C(=O)OCc1ccccc1` (stereo partly specified), the inhibition is 28%. Still for that read-out and setting: as for `CCOC(=O)C1OC1C(=O)N[C@@H](Cc1ccccc1)C(=O)OCc1ccccc1` (stereo partly specified), the figure is 22%; as for `COC(=O)C1CN1CCCC[C@H](NC(=O)OCc1ccccc1)C(=O)OC` (stereo partly specified), 48%; as for `COC(=O)C1CN1[C@@H](CC(C)C)C(=O)OCc1ccccc1` (stereo partly specified), 34%. On the same count and under the same terms, as for `COC(=O)C1CN1[C@@H](C)C(=O)OC` (stereo partly specified), the figure is 39%; as for `C[C@H]1[C@@H](C(=O)N[C@@H](Cc2ccccc2)C(=O)OCc2ccccc2)N1Cc1ccccc1` (stereo partly specified), 24%. As to `COC(=O)C1CN1[C@@H](CCSC)C(=O)OC` (stereo partly specified), the inhibition turned out to be 28%. `COC(=O)C1CN1[C@H](C(=O)OC)C(C)C` (stereo partly specified) had an inhibition of 30%.

A word on the inhibition: it is the drop in the measured response relative to a control, in per cent. Broadly, the Ki is the dissociation constant of the complex between target and ligand, obtained from inhibition or displacement. Read a high Ki as lower affinity.
